Test results published in ChEMBL document CHEMBL1129573, “Structure-activity relationships in a series of substituted indolocarbazoles: topoisomerase I and protein kinase C inhibition and antitumoral and antimicrobial properties” (J Med Chem, 1996).
In brackets after ≈: the same amount, converted by molar mass.

How the values were obtained:
B16 [1] = assay: Antiproliferative activity against B16 mouse melanoma cells; format: functional, cell-based
Outline: (§1)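 B16 mouse melanoma cells (EMEM, 10% FCS, 37 °C, 5% CO2) plated at 200 cells/dish, adhered 20 h, then exposed 24 h to increasing drug concentrations. Drug medium removed, PBS wash, 12 days regrowth in fresh medium.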

Bacillus cereus = assay: Antimicrobial activity on Bacillus cereus; format: functional
[2] = molecular target: Protein kinase C alpha type (Homo sapiens, UniProt P17252); assay: Inhibition of Protein Kinase C(PKC)
Outline: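 Procedure a: PKC (0.5 μg/mL) with histone IIIs (2.4 mg/mL), 10 μM ATP plus [γ32P]ATP, 10 mM MgCl2, 0.1 mM CaCl2, phosphatidylserine and diacylglycerol (10 mg/mL each), 50 mM Tris pH 7.5, at 30 °C for 12 min. TCA precipitation, histone-bound 32P counted by scintillation; triplicate.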

P388 = assay: Antiproliferative activity against P388 Murine Leukemia cells; format: functional, cell-based; conditions: Mus musculus
[3] = test system: DNA topoisomerase II (Bos taurus); assay: Inhibitory activity towards Topoisomerase 2 from calf thymus
[4] = test system: DNA topoisomerase I (Bos taurus); assay: Inhibitory activity towards Topoisomerase 1 from calf thymus.
[5] = Inhibition of Protein Kinase A (PKA).
Outline: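 PKA (1 μg/mL) phosphorylating histone IIa (1 mg/mL) with 10 μM ATP plus [γ32P]ATP, 5 mM MgCl2, 50 mM Tris pH 7.0, at 30 °C for 12 min. Stopped with 12% TCA with BSA carrier, reprecipitated. 32P incorporated into histone counted by scintillation; triplicate.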

B16 [6] = assay: Compound was evaluated for antiproliferative activity against B16 mouse melanoma cells *= Partially precipitated in DMSO; format: functional, cell-based; outline: as §1

Row | Structure (SMILES) | IC50 (B16 [1]) [µM] | MIC (Bacillus cereus) [µg/mL] | IC50 [2] [µM] | IC50 (P388) [µM] | MIC [3] [µg/mL] | MIC [4] [µg/mL] | IC50 [5] [µM] | IC50 (B16 [6]) [µM]
1 | COC1C(CO)OC(n2c3c(Cl)cccc3c3c4c(c5c6cccc(Cl)c6[nH]c5c32)C(=O)N(N)C4=O)C(O)C1O (stereo not given) | 0.3 | 0.8 (≈ 1.37 µM) | > 100 | 0.1 | > 10 | 0.1 (≈ 0.171 µM) |  | 
2 | COC1C(CO)OC(n2c3ccccc3c3c4c(c5c6ccccc6[nH]c5c32)C(=O)N(O)C4=O)C(O)C1O (stereo not given) | 5.8 | 25 (≈ 48.3 µM) | 40 | 3 | > 10 | 0.1 (≈ 0.193 µM) |  | 
3 | O=CNN1C(=O)c2c(c3c4ccccc4[nH]c3c3[nH]c4ccccc4c23)C1=O | > 100 | 50 (≈ 136 µM) | > 100 | 3.5 | > 10 | 1 (≈ 2.71 µM) |  | 
4 | O=C1NC(O)c2c1c1c3ccccc3[nH]c1c1[nH]c3ccccc3c21 (stereo not given) |  | 6.25 (≈ 19.1 µM) |  | 0.3 |  |  | 34 | 
5 | NNC(=O)NN1C(=O)c2c(c3c4ccccc4[nH]c3c3[nH]c4ccccc4c23)C1=O |  | 50 (≈ 126 µM) | 78 | > 10 |  |  |  | 75
6 | COC1C(CO)OC(n2c3c(Cl)cccc3c3c4c(c5c6cccc(Cl)c6[nH]c5c32)C(=O)N(O)C4=O)C(O)C1O (stereo not given) | 0.7 | 3.1 (≈ 5.29 µM) | 68 | 0.5 | > 10 | 0.3 (≈ 0.512 µM) |  | 
7 | COC1C(CO)OC(n2c3ccccc3c3c4c(c5c6ccccc6[nH]c5c32)CNC4=O)C(O)C1O (stereo not given) |  | 12.5 (≈ 25.6 µM) | 3.7 | 3 | > 10 | 0.01 (≈ 0.0205 µM) |  | 
8 | O=C1NC(=O)c2c1c1c3ccccc3[nH]c1c1[nH]c3ccccc3c21 [STAUROSPORINE AGLYCON] | > 100 | > 50 |  | 4 |  |  | 60 | 
9 | O=CNN1C(=O)c2c(c3c4cccc(Cl)c4[nH]c3c3[nH]c4c(Cl)cccc4c23)C1=O |  | > 50 | > 100 | > 10 |  |  |  | 
10 | O=C1NCc2c1c1c3cccc(Cl)c3[nH]c1c1[nH]c3c(Cl)cccc3c21 |  | 6.25 (≈ 16.4 µM) | > 100 | 3.5 | > 10 | > 10 | > 100 | 
11 | O=C1c2c(c3c4ccccc4[nH]c3c3[nH]c4ccccc4c23)C(=O)N1CCO | > 150 | > 50 | > 100 | 7 | > 10 | > 10 |  | 
